Read-outs that look alike come from different tables or passages of the source. One block for each compound: values may come before it.
How the values were obtained:
MBP [1] = target: T1, MBP (Escherichia coli, UniProt P0AEX9); experiment: DSF thermal stability of MBP with ligands; assay type: binding, E. coli; conditions: 1 µM MBP, 1mM ligand
[2] = Solubility behavior under SPR conditions; assay type: physicochemical
myoc-OLF [3] = target: T2, myoc-OLF (Homo sapiens, UniProt Q99972); experiment: SPR binding to immobilized myoc-OLF; conditions: for Binding mode by SPR: sensorgram inspection
T2 sequence (Q99972 244-503 limits assumed): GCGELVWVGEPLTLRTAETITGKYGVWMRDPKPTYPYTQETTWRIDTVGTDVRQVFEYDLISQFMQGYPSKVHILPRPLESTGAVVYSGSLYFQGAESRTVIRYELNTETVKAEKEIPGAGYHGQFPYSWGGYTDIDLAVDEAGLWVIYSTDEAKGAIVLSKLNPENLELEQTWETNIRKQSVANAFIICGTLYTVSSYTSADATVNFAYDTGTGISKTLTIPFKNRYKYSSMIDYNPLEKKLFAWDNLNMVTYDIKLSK

myoc-OLF [4] = target: T2, myoc-OLF; experiment: Differential scanning fluorimetry; assay type: binding; conditions: DSF; hits at concentrations used for screening
Solubility in cell media = assay type: physicochemical; conditions: addition to cell media
myoc-OLF [5] = target: T2, myoc-OLF; experiment: myoc-OLF amyloid fibrillization assay; assay type: biochemical; conditions: for Fibrils/deposits by AFM: after fibrillization assay; for myoc-OLF fibrillization (ThT fluorescence): ~3 d, 96-well format
[6] = tested on: HEK-cell line stably expressing I477N-mutant myocilin; experiment: Mutant myocilin cellular secretion assay; assay type: cell-based; conditions: 20, 100, 200 µM compound, 24 h, immunoblotting of media
[7] = tested on: HEK-cell line stably expressing I477N-mutant myocilin; experiment: Cellular toxicity profile; assay type: cell-based; conditions: up to 200 µM
MBP [8] = target: T1, MBP; experiment: CARS with MBP, SO fluorescence, 96-well; assay type: binding, E. coli; conditions: for Change in SO fluorescence in the presence of MBP: negative controls, 0–1 mM
myoc-OLF [9] = target: T2, myoc-OLF; experiment: CARS with myoc-OLF, TMAO dose-dependent SO fluorescence, 96-well; assay type: binding; conditions: 1 µM myoc-OLF, 0.6 M GdnHCl
Summary of the method: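 myoc-OLF was expressed as a Factor Xa-cleavable MBP fusion and purified. TMAO was titrated at 0−1 M, and protein was added last, just before fluorescence readings. The signal window was the SO fluorescence difference with versus without 1 M TMAO.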

E. coli MBP = conditions: MBP ligand; cited from earlier work
[10] = standard SPR conditions, 5% DMSO
[11] = standard SPR conditions, compounds dissolved in 5% DMSO

Structure (SMILES): OC[C@H]1O[C@H](O[C@H]2[C@H](O)[C@@H](O)[C@@H](O[C@H]3[C@H](O)[C@@H](O)[C@@H](O[C@H]4[C@H](O)[C@@H](O)C(O)O[C@@H]4CO)O[C@@H]3CO)O[C@@H]2CO)[C@H](O)[C@@H](O)[C@@H]1O (stereo partly drawn) [maltotetraose]
Change in melting temperature (ITm) (MBP [1]): 10 K

Solubility behavior [2]: poor solubility behavior
Kd (myoc-OLF [3]; read-out: Kd from SPR, with surfactant P-20 in buffer solution): 38.6 ± 12.7 µM
Binding stoichiometry from SPR (myoc-OLF [3]; surfactant P-20 present in SPR buffer): stoichiometric binding
ΔTm (myoc-OLF [4]): −0.8 ± 0.0 °C
Structure (SMILES): CC(C)(C)c1cc(/C=C(\C#N)C(N)=S)cc(C(C)(C)C)c1O [Tyrphostin AG 879]

Fibrils/deposits by AFM (myoc-OLF [5]): no fibrils apparent
ΔTm (myoc-OLF [4]): −0.3 ± 0.2 °C
Structure (SMILES): O=c1cc(-c2ccc(O)cc2)oc2cc(O)cc(O)c12 [Apigenin, 4’,5,7-trihydroxyflavone]
Solubility in cell media (Solubility in cell media): precipitated upon addition to the cell media
myoc-OLF fibrillization (ThT fluorescence) (myoc-OLF [5]): decreased myoc-OLF fibrillization in a dose-dependent manner

Solubility behavior [2, 10]: poor solubility behavior
Binding mode by SPR (myoc-OLF [3]): non-stoichiometric binders
Kd from SPR (myoc-OLF [3]; with surfactant P-20 in buffer solution): weak sigmoidal response ^c, ^d
ΔTm (myoc-OLF [4]): −0.4 ± 0.4 °C
Structure (SMILES): O=c1c(O)c(-c2ccc(O)cc2O)oc2cc(O)cc(O)c12 [Morin]

Binding mode by SPR (myoc-OLF [3]): non-stoichiometric binders
Kd from SPR (myoc-OLF [3]; [11]): sigmoidal dose-response
ΔTm (myoc-OLF [4]): −0.4 ± 0.1 °C
Structure (SMILES): Oc1cc(O)cc(/C=C/c2ccc(O)c(O)c2)c1 [Piceatannol]

Structure (SMILES): CC(=O)c1c(O)c(C)c(O)c(Cc2c(O)c3c(c(C(=O)/C=C/c4ccccc4)c2O)OC(C)(C)C=C3)c1O [Rottlerin]
Kd (myoc-OLF [3]): 30.1 ± 0.6 µM
Binding mode by SPR (myoc-OLF [3]): promiscuous binder

Solubility in cell media (Solubility in cell media): adequate solubility
Structure (SMILES): O=c1cc(-c2ccccc2)oc2c(O)c(O)ccc12 [A1, 7,8-dihydroxyflavone]
Secretion of I477N-mutant myocilin [6]: increased I477N-mutant myocilin secretion in a dose-dependent manner
Cellular toxicity profile [7]: adequate
myoc-OLF fibrillization (ThT fluorescence) (myoc-OLF [5]): dose-dependent decrease in myoc-OLF fibrilization

Structure (SMILES): O=C1Nc2ccccc2C1=Cc1cc(Br)c(O)c(Br)c1 [G5]
Secretion of I477N-mutant myocilin [6]: increased I477N-mutant myocilin secretion in a dose-dependent manner
Solubility in cell media (Solubility in cell media): adequate solubility
Cellular toxicity profile [7]: adequate
myoc-OLF fibrillization (ThT fluorescence) (myoc-OLF [5]): potent fibril inhibition

Structure (SMILES): O=S(=O)(F)Cc1ccccc1 [PMSF]
Change in SO fluorescence in the presence of MBP (MBP [8]): Neither

Structure (SMILES): C[N+](C)(C)[O-] [TMAO, trimethylamine-N-oxide]
Concentration by which the decrease in SO fluorescence levels off (myoc-OLF [9]): ≤ 1 M

Structure (SMILES): O=c1c(O)c(-c2cc(O)c(O)c(O)c2)oc2cc(O)cc(O)c12 [Myricetin]
Binding mode by SPR (myoc-OLF [3]): bind non-specifically
Kd from SPR (myoc-OLF [3]; [11]): linear dose-response
ΔTm (myoc-OLF [4]): 1.7 ± 0.0 °C

Binding mode by SPR (myoc-OLF [3]): bind non-specifically
Kd from SPR (myoc-OLF [3]; [11]): linear dose-response
Structure (SMILES): O=C(/C=C/c1ccc(O)cc1)c1ccc(O)cc1O [Isoliquiritigenin]

Structure (SMILES): OC[C@@H](O)[C@@H](O[C@H]1O[C@H](CO)[C@@H](O)[C@H](O)[C@H]1O)[C@H](O)[C@@H](O)CO [maltitol]
Kd (E. coli MBP): 50 µM
Concentration by which a decrease in SO fluorescence was seen (MBP [8]; 2 µM MBP, 0.6 M GdnHCl): ~ 10 µM
Change in melting temperature (ITm) (MBP [1]): 0.9 K

Solubility behavior [2, 10]: poor solubility behavior
Kd from SPR (myoc-OLF [3]; [11]): no detectable binding ^d
ΔTm (myoc-OLF [4]): 0.0 ± 0.2 °C
Structure (SMILES): O=C(Nc1ccc([N+](=O)[O-])cc1Cl)c1cc(Cl)ccc1O [Niclosamide]
Binding mode by SPR (myoc-OLF [3]): failed to elicit an interpretable response

Solubility behavior [2, 10]: poor solubility behavior
Fibrils/deposits by AFM (myoc-OLF [5]): no fibrils apparent
Kd (myoc-OLF [3]; read-out: Kd from SPR, standard SPR conditions, compounds dissolved in 5% DMSO): 33.5 ± 20.9 µM
ΔTm (myoc-OLF [4]): 0.2 ± 0.0 °C
Structure (SMILES): O=C1Nc2ccc(I)cc2C1=Cc1cc(Br)c(O)c(Br)c1 [GW5074, 3-(3,5-dibromo-4-hydroxybenzylidine-5-iodo-1,3-dihydro-indol-2-one)]
Solubility in cell media (Solubility in cell media): precipitated upon addition to the cell media
myoc-OLF fibrillization (ThT fluorescence) (myoc-OLF [5]): decreased myoc-OLF fibrillization in a dose-dependent manner

Structure (SMILES): OC[C@H]1O[C@H](O[C@H]2[C@H](O)[C@@H](O)C(O)O[C@@H]2CO)[C@H](O)[C@@H](O)[C@@H]1O (mixture of isomers) [Maltose, maltose]
Kd (E. coli MBP): 1 µM
Decrease in SO fluorescence intensity (MBP [8]; at low micromolar concentrations, 2 µM MBP, 0.6 M GdnHCl): 50%
Change in melting temperature (ITm) (MBP [1]): 10 K

Structure (SMILES): NC(=O)CI [iodoacetamide]
Change in SO fluorescence in the presence of MBP (MBP [8]): Neither

Structure (SMILES): O=C(CCc1ccc(O)cc1)c1c(O)cc(O)cc1O [Phloretin]
Binding mode by SPR (myoc-OLF [3]): bind non-specifically
Kd from SPR (myoc-OLF [3]; [11]): linear dose-response
ΔTm (myoc-OLF [4]): 1.2 ± 0.0 °C

Structure (SMILES): O=C(O)C1=CC(=C(c2ccc(O)c(C(=O)O)c2)c2ccc(O)c(C(=O)O)c2)C=CC1=O [Aurintricarboxilic acid, Aurintricarboxylic acid]
Fibrils/deposits by AFM (myoc-OLF [5]): high levels of deposits similar to vehicle control
myoc-OLF fibrillization (ThT fluorescence) (myoc-OLF [5]): increase in ThT fluorescence
Kd (myoc-OLF [3]): 17.1 ± 9.6 µM
ΔTm (myoc-OLF [4]): 0.3 ± 0.2 °C

From article PMC3944078 (ACS chemical biology, 2013)
